# High-throughput results: PubChem BioAssay, several laboratories
# FXIa inh: inhibitors of human coagulation factor XIa; P03951; inhibition, % at 5 µM; purified FXIa, Boc-Glu-Ala-Arg-AMC fluorogenic substrate; actives 0.14% (n = 220,000); AID 798;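 active = inhibition of at least 40%; inactive = inhibition below 40%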;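 also: fluorescence of freed AMC excited at 355 nm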
# FXIIa inh: inhibitors of human coagulation factor XIIa; AID 800; inhibition, % at 5 µM; actives 0.3% (n = 220,000); purified FXIIa, Boc-QGR-AMC fluorogenic substrate, 2 h; in the data active = inhibition above about 40%
# hK5 inh: inhibitors of human kallikrein 5; Q9Y337; recombinant hK5, fluorogenic AMC substrate cleavage; inhibition, % at 5 µM; actives 0.59% (n = 210,000);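 active = inhibition of 40% or more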
# Target sequence (Q9Y337 67-293 limits assumed): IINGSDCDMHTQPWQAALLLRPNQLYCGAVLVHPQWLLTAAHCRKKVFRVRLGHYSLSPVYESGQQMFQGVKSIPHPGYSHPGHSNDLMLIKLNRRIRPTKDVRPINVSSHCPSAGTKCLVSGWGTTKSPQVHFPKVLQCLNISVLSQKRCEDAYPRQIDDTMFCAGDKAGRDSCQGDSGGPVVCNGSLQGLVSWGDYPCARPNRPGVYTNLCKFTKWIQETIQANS
# m-calpain inh: inhibitors of pig calpain II | purified calpain II, fluorogenic peptide substrate, 30 min | inhibition, % at 16 µM | actives 0.37% (n = 220,000) | AID 1236;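 active = inhibition above about 50%, limit read from the data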
# thrombin 1536: thrombin (human) inhibition. P00734. alpha-thrombin, Boc-VPR-AMC fluorogenic substrate cleavage. inhibition, % at 5 µM. actives 0.26% (n = 220,000);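 active = inhibition at or above 40%; inactive = inhibition below 40%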
#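 Material: human alpha-thrombin protein; Also added: Boc-VPR-AMC substrate, 15 µM final; Timing: enzyme reaction carried out at room temperature; Signal: fluorescence, ex 355 nm, em 460 nm; Measure: % inhibition of thrombin; Controls: enzyme without compound as high, wells lacking enzyme as low.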
# A number is an active result; – = inactive; · = no result given. Only some compounds are listed: those with a hit (about 1.4% of all), similar ones and a draw of the others.
SMILES,FXIa inh,FXIIa inh,hK5 inh,m-calpain inh,thrombin 1536
COc1ccc(N2C(=O)N(Cc3cccc(F)c3)c3ccccc3S2(=O)=O)cc1,–,–,–,63,–
C/C(=N\NC(=O)c1cccc(N/N=C(\C)c2ccccc2)c1)c1ccccc1,–,63,–,–,–
O=C1CC(N2CCC(c3nc4ccccc4o3)CC2)C(=O)N1c1ccc(Cl)c(C(F)(F)F)c1 (configuration not stated),41.9,–,–,–,–
CCOc1ccc(Nc2nnc(SCc3nc4ccccc4c(=O)[nH]3)s2)cc1,–,–,–,51.6,–
CCc1c(C)nc2ncnn2c1N1CCC(C(=O)Nc2ccc(C)cc2)CC1,–,–,–,–,–
COc1cc(C(=O)c2c(C)c(CCC#N)n3ccccc23)cc(OC)c1OC,–,·,–,–,–
O=C(NCC1CCCO1)C(c1cccnc1)N(C(=O)Cc1cccs1)c1ccccc1 (configuration not stated),–,–,41,–,–
CCOC(=O)N1CCN(C(=O)c2ccccc2N(C)S(C)(=O)=O)CC1,–,–,–,–,54.7
COc1ccccc1NC(=O)COC(=O)C12CC3CC(CC(Cl)(C3)C1)C2,–,–,–,62,–
CN1CCN(S(=O)(=O)c2cccc(C(=O)NCc3ccccc3Cl)c2)CC1,–,–,–,–,–
O=C(NCCc1csc(-c2cccnc2)n1)c1ccc(Br)o1,–,–,–,99.0,–
CCCCNC(=O)c1ccccc1C(=O)NCCCC,–,–,–,91.4,–
Nn1c(Cc2cccc3ccccc23)nnc1SCc1ccc(Cl)c(Cl)c1,–,–,–,54.8,–
CCCCOc1ccc(-c2nnn(C(C)(C)C(=O)OC)n2)cc1,–,–,140,–,–
O=C(NC(=O)c1ccc(Cl)cc1)OC1CCCCC1,–,–,–,–,–
CCC1(CC)C(=O)NC(=O)NC1=NCCc1c[nH]c2ccccc12,–,–,–,–,–
COc1ccc(-c2nc(CSCC(=O)NC3CCCc4ccccc43)c(C)o2)cc1 (configuration not stated),–,–,–,–,–
CCOC(=O)N1CCC(Nc2ncnc3c2cnn3-c2ccc(C)cc2C)CC1,–,–,44,–,–
O=[N+]([O-])c1ccc(C2Oc3ccccc3C3CC(c4ccccc4)=NN32)s1 (configuration not stated),–,–,–,–,–
COc1cccc(C(=O)NNC(=O)CCC(=O)O)c1,–,–,–,–,–
Cc1ccc(C2CC(c3cccs3)=NN2C(=O)c2ccco2)o1 (configuration not stated),–,–,–,51,–
CC(C)c1[nH]nc2c1C(Cc1ccccc1)C(C#N)=C(N)O2 (configuration not stated),–,–,–,–,–
CCSc1ccccc1C(=O)NCCCn1ccnc1,–,–,43.2,–,–
Cc1cccc(OCC(O)CN2CC3(C)CC2CC(C)(C)C3)c1 (configuration not stated),64,–,–,–,–
C=CCOC(=O)C(C#N)c1nc2ccccc2nc1N1CCN(Cc2ccccc2)CC1 (configuration not stated),–,–,45.6,–,–
SMILES,FXIa inh,FXIIa inh,hK5 inh,m-calpain inh,thrombin 1536
O=C(NC(=O)N1CCCC1)c1csnn1,–,–,–,–,–
CC1=NN(C(=O)c2cccc(Cn3nc(C)c([N+](=O)[O-])c3C)c2)C(O)(C(F)(F)F)C1 (configuration not stated),–,–,–,–,–
CCOC(=O)c1ccc(NC(=O)Cn2c(-c3nonc3N)nc3ccccc32)cc1,–,–,–,58.9,·
Nn1c(Cc2cccc3ccccc23)nnc1SCc1c(Cl)cccc1Cl,–,–,–,–,–
COCCNC(=O)CSc1nc2ccc(N3CCOCC3)cc2c(=O)n1Cc1ccc(OC)cc1,–,–,103,–,–
O=C1CN(Cc2ccccc2)C(=NCc2ccco2)S1,–,44.0,–,–,–
Cc1ccc(C2(C)NC(=O)N(CC(=O)c3ccc(Cl)s3)C2=O)cc1 (configuration not stated),–,–,–,–,–
O=C(NC1CCCCC1)N1CCN(C(c2ccccc2)c2ccccc2)CC1,–,–,–,–,–
COC(=O)c1c(N)sc2c1CC(C)(C)OC2,–,–,–,–,–
C=CCN(CC=C)C(=O)c1c(OC)cccc1OC,–,–,–,–,–
COc1ccc(/C=C/C(=O)NCc2ccccn2)cc1OC,–,–,–,–,–
Oc1cccc(-c2nc3ccccc3s2)c1,–,–,63,–,104
Cc1onc(-c2c(F)cccc2Cl)c1-c1nnc(-c2ccc(C(F)(F)F)cc2)o1,–,57,–,–,–
On1onc2c3cc(-c4ccccc4)nc3ccc21,–,–,–,82,–
Cc1cc(C)n(C(=O)c2cccc(S(=O)(=O)N3CCCC3)c2)n1,–,–,–,–,–
O=C(c1ccc(Cl)cc1)N1CCc2c([nH]c3ccccc23)C1C(F)(F)F (configuration not stated),–,–,–,–,–
COc1ccc(/C=C/C(=O)NC(=S)Nc2ccc(C(=O)O)cc2)cc1,–,–,–,73.8,–
Cc1cc(O)c(C(C)C)cc1NC(=O)Nc1cccc2ccccc12,–,–,–,–,–
O=C1CC(Cc2ccccc2)C(=O)N1CCCn1ccnc1 (configuration not stated),–,–,–,–,–
COc1cccc(C(=O)NNC(=O)Cc2ccc([N+](=O)[O-])cc2)c1,–,–,–,–,44.1
Cc1cc(F)ccc1N1CCC(N2CCN(CCC(C)C)C(CCO)C2)CC1 (configuration not stated),–,–,42.4,–,44.7
Cc1ccccc1Nc1nnc(SCc2nc3ccccc3c(=O)[nH]2)s1,–,–,–,–,–
CC1Cc2ccccc2N1S(=O)(=O)c1cccc2nsnc12 (configuration not stated),–,42.6,–,–,–
CCCn1c(=S)[nH]c2cc(C(=O)N3CCc4ccccc4C3)ccc2c1=O,–,–,–,57,–
Cc1nc(SCn2nnc3ccccc3c2=O)nc(C)c1C,–,–,–,–,–
SMILES,FXIa inh,FXIIa inh,hK5 inh,m-calpain inh,thrombin 1536
CN1CCN(c2ccc(CNS(=O)(=O)Cc3ccc(Cl)cc3)cc2)CC1,–,61,–,–,–
CC(C)=NOc1nc(N(C)C)nc(N2CCOCC2)n1,–,–,–,–,–
CCOC(=O)c1c(N)nn(C(C)=O)c1-c1ccccc1,–,–,86.1,–,–
COc1ccc(N2C(=O)N(Cc3ccccc3F)c3ccccc3S2(=O)=O)cc1,–,–,–,58,–
COC(=O)Cc1c(C)nc2nc[nH]n2c1=O,–,48,54,–,–
Nc1c(-c2ccccc2)c(CSc2nc3ccccc3[nH]2)nn1-c1cccc(Cl)c1,–,–,–,–,–
CCn1c(CNc2ccc(Cl)cc2)nnc1SCC#N,–,–,–,–,–
Cc1ccc(N2C(=O)N(CC(=O)C(C)(C)C)c3ccccc3S2(=O)=O)cc1,–,–,–,–,–
Cc1cc(=O)n2c(n1)NC(Nc1cccc(C)c1C)=NC2c1ccc(F)cc1 (configuration not stated),–,–,–,–,–
